Assay results taken from ChEMBL document CHEMBL3085712, “Protein tyrosine phosphatase 1B (PTP1B) inhibitors from Morinda citrifolia (Noni) and their insulin mimetic activity” (J Nat Prod, 2013).
One block for each compound: values may come before it.

Tests used:
[1] = biological target: T1, Tyrosine-protein phosphatase non-receptor type 1 (Homo sapiens, UniProt P18031); experiment: Inhibition of PTP1B (unknown origin) assessed as p-nitrophenol release from pNPP substrate after 30 mins by spectrophotometry
T1 sequence (P18031 whole entry): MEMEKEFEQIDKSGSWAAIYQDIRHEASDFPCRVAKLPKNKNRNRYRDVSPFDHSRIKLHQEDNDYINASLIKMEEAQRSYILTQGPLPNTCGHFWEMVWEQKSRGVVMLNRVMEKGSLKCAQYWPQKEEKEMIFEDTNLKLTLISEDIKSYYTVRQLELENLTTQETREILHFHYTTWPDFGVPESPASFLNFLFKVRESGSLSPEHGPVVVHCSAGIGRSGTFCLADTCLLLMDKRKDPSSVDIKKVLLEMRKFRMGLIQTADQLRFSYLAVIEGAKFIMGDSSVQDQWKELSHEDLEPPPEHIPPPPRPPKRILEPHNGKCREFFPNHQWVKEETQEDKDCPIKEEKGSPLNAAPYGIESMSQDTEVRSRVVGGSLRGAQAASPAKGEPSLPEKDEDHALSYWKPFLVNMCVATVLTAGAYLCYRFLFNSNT
How it was run: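 Commercial PTP1B (0.05–0.1 μg) was incubated with 4 mM p-NPP in 50 mM citrate pH 6.0, 1 mM DTT, 0.1 M NaCl and 1 mM EDTA at 37 °C for 30 min. IC50 came from a seven-concentration curve; triplicates, mean ± SD.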

[2] = system: 3T3-L1; experiment: Increase in 2-NBDG uptake in mouse 3T3L1 cells after 30 mins by fluorescence spectrophotometry; format: functional, cell-based
How it was run: (§1)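 Mouse 3T3-L1 preadipocytes were differentiated with insulin, IBMX, dexamethasone, rosiglitazone and 10% FBS, then used 7 days after induction at 3 × 10^4 cells/well. Cells were starved 3 h in low-glucose serum-free DMEM, treated 30 min, then given 50 μM 2-NBDG for 1 h (90 min total). After lysis in 0.1 M K3PO4/1% Triton X-100, fluorescence was read at ex 450/em 535 nm; fold versus DMSO; triplicates, mean ± SD.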

[3] = system: 3T3-L1; experiment: Increase in 2-NBDG uptake in mouse 3T3L1 cells at 400 ug/ml after 30 mins by fluorescence spectrophotometry relative to DMSO-treated control; format: functional; how it was run: as §1

SMILES: COc1cc([C@H]2OC[C@H]3[C@@H]2CO[C@@H]3c2cc(OC)c(O)c(OC)c2)cc(OC)c1O [SYRINGARESINOL]
Activity [2]: Dose-dependent effect | fold change (FC) [3]: 1.46 | IC50 ([1]; read-out: IC50): 15 µM

SMILES: O=C1O[C@@H](c2ccc(O)c(O)c2)[C@H](CO)/C1=C\c1ccc(O)c(O)c1 (relative stereo)
IC50 [1]: Not Active

SMILES: Oc1ccc([C@@H]2OC[C@@H]3[C@H]2CO[C@H]3c2ccc(O)c(O)c2)cc1O
IC50 ([1]; read-out: IC50): > 30 µM

SMILES: COc1cc([C@H]2Oc3ccc(CCCO)cc3O[C@@H]2CO)ccc1O (relative stereo)
IC50 ([1]; read-out: IC50): > 30 µM

SMILES: O=C1O[C@@H](c2ccc(O)c(O)c2)[C@@H]2CO[C@@H](c3ccc(O)c(O)c3)[C@H]12
IC50 [1]: Not Active

SMILES: C[C@H]1[C@H](C)CC[C@]2(C(=O)O)CC[C@]3(C)C(=CC[C@@H]4[C@@]5(C)CC[C@H](O)C(C)(C)[C@@H]5CC[C@]43C)[C@H]12 [URSOLIC ACID]
Activity [2]: Dose-dependent effect | fold change (FC) [3]: 1.82

SMILES: CN(CCOc1ccc(CC2SC(=O)NC2=O)cc1)c1ccccn1 (configuration not stated) [ROSIGLITAZONE]
fold change (FC) [3]: 1.7

SMILES: COc1cc([C@H]2OC[C@H]3[C@@H]2CO[C@@H]3c2cc(OC)c(OC)c(OC)c2)cc(OC)c1OC
Activity [2]: Dose-dependent effect | fold change (FC) [3]: 1.45 | IC50 ([1]; read-out: IC50): 16.8 µM

SMILES: COc1cc([C@@H]2OC[C@H]3[C@@H]2CO[C@H]3c2ccc(O)c(OC)c2)ccc1O [(-)-PINORESINOL]
IC50 ([1]; read-out: IC50): 18.7 µM

SMILES: Oc1ccc([C@H]2OC[C@H]3[C@@H]2CO[C@H]3c2ccc(O)c(O)c2)cc1O
Activity [2]: Dose-dependent effect | fold change (FC) ([3]; in the assay text read “at 20 uM” for “at 400 ug/ml”): 1.52 | IC50 ([1]; read-out: IC50): 21.9 µM

Next, values leading:

IC50 [1]: Not Active
SMILES: O=C/C=C/c1ccc2c(c1)O[C@@H](CO)[C@H](c1ccc(O)c(O)c1)O2 [AMERICANIN A]

IC50 ([1]; read-out: IC50): 19.6 µM
SMILES: COc1cc([C@H]2Oc3ccc(C(=O)O)cc3O[C@@H]2CO)ccc1O

IC50 ([1]; read-out: IC50): > 30 µM
SMILES: O=C(O)/C=C/c1ccc2c(c1)O[C@@H](CO)[C@H](c1ccc(O)c(O)c1)O2 (relative stereo)

IC50 ([1]; read-out: IC50): > 30 µM
SMILES: O=C(O)/C=C/c1ccc2c(c1)O[C@@H](CO)[C@@H](c1ccc(O)c(O)c1)O2

IC50 ([1]; read-out: IC50): > 30 µM
SMILES: COc1cc([C@H]2Oc3ccc(/C=C/C(=O)O)cc3O[C@@H]2CO)ccc1O
